This note sets out measurements from ChEMBL document CHEMBL1148609, “Orally active purine-based inhibitors of the heat shock protein 90” (J Med Chem, 2006).

The source made the active and inactive calls.

For series [1], the system named is Mus musculus. Kind of series: Degradation of HER2 in murine N87 xenograft model at (2*200 mg/kg/day), po. The series is classed as functional, organism-based. The essentials:
(§1)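 Mice bearing N87 gastric tumor xenografts (high HER-2) given the H3PO4 salt orally at 2 × 200 or 2 × 100 mg/kg/day for 3 days. Reference arm received 17-AAG ip at 90 mg/kg once daily. Animals sacrificed 24 h after the last dose and client proteins in tumor lysates assessed by Western blot.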

The nature of series [2]: Tmax in BALB/c mice at 100 mg/kg, po. Details: dose 100 mg/kg, route oral. The conditions noted are these: mouse, in vivo. The format is ADME, organism-based. The essentials: (§2)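 Balb/C mice, three dosed orally by gavage (5-20 mL/kg) and three intravenously; H3PO4 salts formulated as a phosphatidylcholine/water dispersion. Six blood samples collected, the last 4 h postdose. Plasma levels measured by HPLC (detection limit 0.5 µg/mL).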

For series [3], the system named is Mus musculus. The series can be described thus: Degradation of pRaf in murine N87 xenograft model at (2*200 mg/kg/day), po. The format is functional, organism-based. The gist of the method:
as §1

Series [4] is described as follows: Half life in BALB/c mice at 10 mg/kg, iv. The series is classed as ADME, organism-based. Also noted: dose 10 mg/kg, route intravenous. To be noted: mouse, in vivo. The essentials:
as §2

The next series has as its system MCF7. Kind of series: Growth inhibition in breast cancer MCF7 cell line by MTS assay. The series is classed as functional, cell-based. The conditions noted are these: Homo sapiens. The essentials:
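MCF-7 breast cancer cells exposed to compound for 5 days, then MTS added and formazan read at 490 nm. […] Values are the mean of at least three independent observations.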
For orientation: Tetrazolium assays rely on reduction of a dye to a coloured formazan, in cell work by metabolically active cells.

Series [5] is described as follows: (§3) Bioavailability in BALB/c mice at 100 mg/kg, po. The series is classed as ADME, organism-based. The conditions noted are these: BALB/c, mouse, in vivo. The essentials: as §2
Series [6] has as its system Mus musculus. The series can be described thus: Degradation of pHER2 in murine N87 xenograft model at (2*200 mg/kg/day), po. The format is functional, organism-based. The gist of the method:
as §1

The nature of series [7]: (§4) AUC in BALB/c mice at 100 mg/kg, po. The conditions noted are these: BALB/c, mouse, plasma. The series is classed as ADME, organism-based, Plasma. Details: dose 100 mg/kg, route oral. The gist of the method:
as §2

Series [8] deals with Mus musculus. Kind of series: Tumor growth inhibition in murine xenograft model using N87 stomach cancer cell line at 200 mg/kg/day, po. The conditions noted are these: NCI-N87. The format is functional, organism-based. The essentials:
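Female nu/nu athymic mice, 6-8 weeks old, implanted sc in the flank with N87 tumor fragments (~2 mm³) or 5 × 10⁶ cells. Established tumors of 50-200 mm³ used, n = 6-10 per group. H3PO4 salt given orally at 1 × 200 or 2 × 100 mg/kg/day, 5 days/week; vehicle-dosed controls. Caliper volumes (l × w²)/2 taken twice weekly.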

The nature of series [9]: Half life in BALB/c mice at 100 mg/kg, po. The format is ADME, organism-based. Also noted: dose 100 mg/kg, route oral. To be noted: mouse, in vivo. The gist of the method: as §2
Series [10] deals with Mus musculus. Kind of series: Degradation of PI3K in murine N87 xenograft model at (2*200 mg/kg/day), po. The series is classed as functional, organism-based. The gist of the method: as §1
Series [11] in a line: Volume of distribution in BALB/c mice at 10 mg/kg, iv. To be noted: mouse, in vivo, read-out: Vdss. The format is ADME, organism-based. Also noted: dose 10 mg/kg, route intravenous. The essentials: as §2
Series [12] concerns Mus musculus. Kind of series: Degradation of pAKT in murine N87 xenograft model at (2*200 mg/kg/day), po. The format is functional, organism-based. The essentials:
as §1

The test system of series [13] is Mus musculus. Kind of series: Upregulation of Hsp70 in murine N87 xenograft model at (2*200 mg/kg/day), po. The format is functional, organism-based.
Series [14] is described as follows: Cmax in BALB/c mice at 100 mg/kg, po. The conditions noted are these: mouse, in vivo. Also noted: dose 100 mg/kg, route oral. The series is classed as ADME, organism-based. The essentials:
as §2

Series [15] is described as follows: Clearance in BALB/c mice at 10 mg/kg, iv. Details: dose 10 mg/kg, route intravenous. To be noted: mouse, in vivo. The series is classed as ADME, organism-based. The gist of the method:
as §2

Series [16] has as its system Mus musculus. The description is as §3. The format is ADME, organism-based. The conditions noted are these: in vivo. The gist of the method:
as §2

For series [17], the system named is Mus musculus. The series is described as §4. The series is classed as ADME, organism-based, Plasma. Also noted: dose 100 mg/kg, route oral. The conditions noted are these: in vivo. The essentials:
as §2

For series [18], the system named is Mus musculus. The series can be described thus: Degradation of pRaf in A549 tumor xenograft at 200 mg/kg, po. The format is functional, organism-based. Also noted: dose 200 mg/kg. The gist of the method:
(§5)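 Female nu/nu athymic mice (6-8 weeks old) carrying subcutaneous A549 lung cancer xenografts received a single oral gavage dose of the H₃PO₄ salt (200 mg/kg), formulated as a phosphatidylcholine/water dispersion. Mice were sacrificed at 6, 24 or 48 h, and tumors were harvested. HER-2, pHER-2, pAKT, pRaf and Hsp70 levels were assessed by Western blot.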

The test system of series [19] is Mus musculus. The series can be described thus: Degradation of pAKT in A549 tumor xenograft at 200 mg/kg, po. The series is classed as functional, organism-based. Details: dose 200 mg/kg. The essentials: as §5
Series [20] deals with Mus musculus. The series can be described thus: Degradation of HER2 in A549 tumor xenograft at 200 mg/kg, po. The series is classed as functional, organism-based. Also noted: dose 200 mg/kg. The gist of the method: as §5
The target of series [21] is Heat shock protein HSP 90-alpha (Homo sapiens) (UniProt P07900). The series can be described thus: Hsp90 inhibition measured as HER-2 degradation in MCF-7 cells.
Series [22] has as its system Mus musculus. Kind of series: Upregulation of Hsp70 in A549 tumor xenograft at 200 mg/kg, po. The format is functional, organism-based. Also noted: dose 200 mg/kg. The essentials: as §5
A further series concerns A549. The series can be described thus: Degradation of pHER2 in A549 tumor xenograft at 200 mg/kg, po. The series is classed as functional, organism-based. Details: dose 200 mg/kg. The conditions noted are these: Mus musculus. The gist of the method:
as §5

For orientation: Tmax means the time at which the peak concentration occurs. A word on the half-life: it is the time needed for the level to fall by half in the phase considered. A low value points to fast loss. One may read the IC50 as the point on the concentration scale where inhibition reaches its midpoint. High values mean lower potency, low ones higher potency. The term bioavailability denotes dose-corrected exposure relative to a reference, in per cent. A low value points to little systemic uptake. For orientation: AUC means the area under the concentration-time curve, a measure of exposure. As usually defined, the Cmax is the maximum level reached in the sampled fluid or tissue. One may read the clearance as the rate of elimination divided by the concentration. A high value points to efficient removal. For the compound `COc1ccc(I)c(Sc2nc3c(N)ncnc3n2CCCNC(C)C)c1`, the outcome in the series with Mus musculus [1], with Mus musculus [3], in the series on Mus musculus [6], in the series with Mus musculus [8], in the series with Mus musculus [12] and in the series on Mus musculus [13] was Active. In addition, the time to peak (Tmax) in series [2] was found to be 0.5 h. For the same compound, the values for the half-life in series [4] and in series [9] were 4.2 h and 1.5 h, respectively. Further, half-maximal inhibition in the series on MCF7 (IC50) was put at 600 nM. Moreover, the bioavailability in [5] was 55%. The compound further showed an AUC in series [7] of 7500 ng·h/mL. Moreover, the outcome in the series on Mus musculus [10] was inactive. The Vd in [11] stood at 22 L/kg. This compound came in with a Cmax in series [14] of 4700 ng/mL. In addition, the clearance in series [15] was found to be 62 mL/min/kg.

For the compound `C#CCCCn1c(Sc2cc(OC)c(OC)c(OC)c2Cl)nc2c(N)nc(F)nc21`, the midpoint of inhibition in the series with MCF7, the IC50, lay at 1200 nM.

In the series on MCF7, `CCC(CC)NCCCn1c(Sc2cc(OC)ccc2I)nc2c(N)ncnc21` showed an IC50 of 200 nM.

Compound `C#CCCCn1c(Sc2cc(OC)ccc2I)nc2c(N)ncnc21` gave an IC50 with MCF7 of 700 nM.

Regarding `CCC(C)NCCCn1c(Sc2cc(OC)ccc2I)nc2c(N)ncnc21` (stereo not drawn), the Tmax in series [2] worked out at 0.5 h. Also, the half-life is 1.3 h in series [4] and 0.7 h in [9]. Further, in the series with MCF7, the half-maximal inhibitory concentration (IC50) stood at 200 nM. In the series with Mus musculus [16], the F is 28%. Moreover, the AUC with Mus musculus [17] amounted to 380 µg·min/mL. Further, in the series with Mus musculus [8], the outcome was Active. The Vd in [11] was 3.4 L/kg. Moreover, the highest level in series [14] (Cmax) was 4800 ng/mL.

Compound `COc1ccc(I)c(Sc2nc3c(N)ncnc3n2CCCNC(C)(C)C)c1` returned an IC50 in the series on MCF7 of 200 nM.

With `COc1ccc(I)c(Sc2nc3c(N)ncnc3n2CCNCC(C)C)c1`, the outcome with Mus musculus [18], in the series on Mus musculus [19], in the series on Mus musculus [20], in the series on Mus musculus [22] and in the series on A549 was Active. Further, the IC50 in the series with MCF7 was 200 nM; in [21], 100 nM.

Take `COc1ccc(I)c(Sc2nc3c(N)ncnc3n2CCNCC(C)(C)C)c1`: the half-maximal inhibitory concentration (IC50) in the series on MCF7 is 500 nM. Moreover, the outcome in the series with Mus musculus [8] was Active.
